Publication PMC6832743 (ACS nano, 2019)

Experiments:
[1] = UV-vis absorption / aqueous solubility of Ce6; type: physicochemical; conditions: Ce6 diluted in PBS; ~660 nm absorption peak absent
[2] = tested on: Mouse bone marrow-derived dendritic cells (BMDCs); assay: BMDC activation; type: cell-based; conditions: 6 h incubation + 18 h fresh medium, flow cytometry
Summary of the method: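 Immature mouse bone marrow-derived DCs plated at 2 × 10^6 cells per well and held overnight. Cells exposed for 6 h to free adjuvant, free photosensitizer or adjuvant/photosensitizer-loaded mesoporous silica nanoparticles. Medium then replaced and incubation continued for 18 h. Cells harvested, stained with fluorophore-labelled anti-CD40, anti-CD80 and anti-CD86, and analysed by flow cytometry, gating live intact cells only.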

[3] = tested on: Mouse bone marrow-derived dendritic cells (BMDCs); assay: BMDC cytokine secretion; type: cell-based; conditions: 6 h incubation + 18 h fresh medium, ELISA
Summary of the method: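 Immature mouse bone marrow-derived DCs plated at 2 × 10^6 cells per well and held overnight. Cells exposed for 6 h to free adjuvant, free photosensitizer or loaded mesoporous silica nanoparticles. Medium exchanged for fresh medium and incubation continued for 18 h. Culture medium then collected and IL-12p70 and TNF-α measured with ELISA kits.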

Compound | aqueous solubility [1] | DC maturation (expression levels of CD40, CD80, CD86) [2] | secretion of IL-12p70 and TNF-α [3]
C=Cc1c(C)c2cc3nc(c(CC(=O)O)c4[nH]c(cc5nc(cc1[nH]2)C(C)=C5CC)c(C)c4C(=O)O)[C@@H](CCC(=O)O)[C@@H]3C [Ce6, chlorin e6] | poor aqueous solubility | no obvious signs of DC maturation | did not secrete any detectable levels
CSSASMTNMELM [Adpgk] | – | no obvious signs of DC maturation | did not secrete any detectable levels
